In article PMC7644341 (Journal of natural products, 2020):
Marks after values point to notes of the source that are not given here. One block for each compound: values may come before it.

How the values were obtained:
Non-enzymatic stability = type: physicochemical; settings: for percent BAPC hydrolysis/cleavage (non-enzymatic) in phosphate buffer: pH 7.4, 48 h
[1] = tested on: A549 human lung cancer cell line; assay: Differential cytotoxicity
4T1-luc tumors = assay: H&E histology of harvested tumors; type: in vivo, BALB/c mice; settings: 180 mg/kg IP
How it was run: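 4T1-luc orthotopic mammary fat pad tumors in female BALB/cJ mice were dosed once IP with test compound (180 mg/kg in DPS vehicle). Tumors were harvested at 72 h, or after further imaging at 96 h, when survivors were killed by cervical dislocation under isoflurane. They were stained with hematoxylin and eosin. Each tumor's histology was matched to its BLI response.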

[2] = target: T1, Rat NADPH-cytochrome P450 oxidoreductase (POR) supersomes (Rattus norvegicus, UniProt P00388); assay: NADPH-cytochrome P450 oxidoreductase cleavage assay; type: in vitro ADME; settings: for percent BAPC cleavage by POR: 90 min, anaerobic, 37 °C, NC = no cleavage observed
T1 sequence (P00388 1-678): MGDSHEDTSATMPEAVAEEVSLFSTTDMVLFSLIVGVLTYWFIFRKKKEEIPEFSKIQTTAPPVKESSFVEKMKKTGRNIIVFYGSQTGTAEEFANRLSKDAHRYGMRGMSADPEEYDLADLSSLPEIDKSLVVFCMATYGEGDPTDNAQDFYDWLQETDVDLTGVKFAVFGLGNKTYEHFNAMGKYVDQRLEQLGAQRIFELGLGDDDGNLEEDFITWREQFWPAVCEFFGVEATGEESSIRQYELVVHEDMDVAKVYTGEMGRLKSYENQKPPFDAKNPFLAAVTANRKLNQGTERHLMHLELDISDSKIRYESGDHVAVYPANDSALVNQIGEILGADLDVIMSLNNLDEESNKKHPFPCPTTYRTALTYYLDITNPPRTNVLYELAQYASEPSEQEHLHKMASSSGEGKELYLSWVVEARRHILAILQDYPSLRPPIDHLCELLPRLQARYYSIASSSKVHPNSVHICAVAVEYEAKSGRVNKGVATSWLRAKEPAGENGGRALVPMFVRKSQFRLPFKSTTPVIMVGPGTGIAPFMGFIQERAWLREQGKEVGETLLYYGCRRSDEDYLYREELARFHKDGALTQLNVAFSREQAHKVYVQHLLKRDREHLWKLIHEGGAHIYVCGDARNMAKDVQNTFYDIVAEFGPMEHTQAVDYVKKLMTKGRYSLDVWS

[3] = tested on: orthotopic 4T1-luc breast tumors; assay: In vivo dynamic bioluminescence imaging; design: species or system BALB/c mice; settings: 180 mg/kg IP single dose
How it was run: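 Cells: 4T1-luc, firefly luciferase-expressing, grown in RPMI1640 with 10% FBS. 10⁶ cells in PBS with 30% Matrigel were implanted into the left upper ventral mammary fat pad of female BALB/cJ mice and grown 11 days to 10–12 mm. Baseline BLI was taken under 2% isoflurane after SC D-luciferin (120 mg/kg). Then a single IP dose of test compound was given (180 mg/kg in DPS, n=3), with vehicle and combretastatin A-4 phosphate (120 mg/kg) controls. Imaging (~20 min) was repeated at 4, 24 and 48 h with fresh luciferin, comparing area under the light-emission curve.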

tubulin = assay: Inhibition of [3H]colchicine binding to tubulin; settings: 1.0 μM tubulin, 5.0 μM [3H]colchicine
How it was run: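 Incubation was 10 min at 37 °C, when control binding is about 50% complete. Bound ligand was collected on paired filters and scintillation-counted at least 18 h later. Counts were corrected for filter-bound colchicine without tubulin, and percent inhibition was calculated against no-inhibitor controls.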

Compound: COc1ccc(/C=C\c2cc(OC)c(OC)c(OC)c2)c(OC(C)(C)c2ccc([N+](=O)[O-])s2)c1O [compound 41, (Z)-6-Methoxy-2-((2-(5-nitrothiophen-2-yl)propan-2-yl)oxy)-3-(3,4,5-trimethoxystyryl)phenol]
spontaneous hydrolysis in pH 7.4 buffer (Non-enzymatic stability; first 150 min): no apparent spontaneous hydrolysis
hydrolysis in pH 7.4 buffer (Non-enzymatic stability; incubated 24–48 h): mostly hydrolyzed
percent BAPC hydrolysis/cleavage (non-enzymatic) in phosphate buffer (Non-enzymatic stability): 100%

Compound: COc1cc(/C=C\c2ccc(OC)c(OC(C)c3ccc([N+](=O)[O-])s3)c2O)cc(OC)c1OC (centres unmarked) [compound 40, (Z)-3-Methoxy-2-(1-(5-nitrothiophen-2-yl)ethoxy)-6-(3,4,5-trimethoxystyryl)phenol]
percent BAPC hydrolysis/cleavage (non-enzymatic) in phosphate buffer (Non-enzymatic stability): 0^c %

Compound: COc1cc(/C=C\c2ccc(OC)c(OCc3ccc([N+](=O)[O-])s3)c2O)cc(OC)c1OC [compound 39, (Z)-3-Methoxy-2-((5-nitrothiophen-2-yl)methoxy)-6-(3,4,5-trimethoxystyryl)phenol]
percent BAPC hydrolysis/cleavage (non-enzymatic) in phosphate buffer (Non-enzymatic stability): 0^b %

Compound: COc1cc(/C=C\c2ccc(OC)c3c2OC(C)(c2ccc([N+](=O)[O-])s2)O3)cc(OC)c1OC (centres unmarked) [compound 36, (Z)-4-Methoxy-2-methyl-2-(5-nitrothiophen-2-yl)-7-(3,4,5-trimethoxystyryl)-benzo[d][1,3]dioxole]
percent BAPC hydrolysis/cleavage (non-enzymatic) in phosphate buffer (Non-enzymatic stability): 0%

Compound: Nc1n[n+]([O-])c2ccccc2[n+]1[O-] [Tirapazamine]
hypoxia cytotoxicity ratio (HCR) ([1]; assays in which drug was washed out after 4 h): > 62

Compound: COc1ccc(/C=C\c2cc(OC)c(OC)c(OC)c2)cc1OC(C)(C)c1ccc([N+](=O)[O-])s1 [compound 45, (Z)-2-(2-(2-Methoxy-5-(3,4,5-trimethoxystyryl)phenoxy)propan-2-yl)-5-nitrothiophene]
tumor necrosis (H&E) (4T1-luc tumors; BLI-unresponsive tumor): 47%
tumor necrosis (H&E) (4T1-luc tumors; tumor showing a strong BLI signal response): 55%
stability in phosphate buffer (Non-enzymatic stability; pH 7.4, 24 h): stable
percent BAPC cleavage by POR [2]: 25%
cleavage by POR supersomes ([2]; 24 h, anaerobic conditions): Complete cleavage
decrease in light emission (BLI) ([3]; 4 h, two of three mice): > 80%
depression of light emission (BLI) ([3]; 24 h, the two responding tumors): > 75%
light emission (BLI) recovery ([3]; by 48 h, the two responding tumors): substantial recovery

percent BAPC hydrolysis/cleavage (non-enzymatic) in phosphate buffer (Non-enzymatic stability): 0%
Compound: COc1cc(/C=C\c2ccc(OC)c3c2OC(c2ccc([N+](=O)[O-])s2)O3)cc(OC)c1OC (centres unmarked) [compound 35, (Z)-4-Methoxy-2-(5-nitrothiophen-2-yl)-7-(3,4,5-trimethoxystyryl)-benzo[d][1,3]dioxole]

Compound: Br.O=[N+]([O-])c1nccn1CC(O)CNCCBr (centres unmarked) [RB6145]
hypoxia cytotoxicity ratio (HCR) ([1]; A549, GI50 oxic versus anoxic, drug removal step omitted): >3.7

Compound: COc1ccc(/C=C\c2cc(OC)c(OC)c(OC)c2)c(OCc2ccc([N+](=O)[O-])s2)c1O [compound 37, (Z)-6-Methoxy-2-((5-nitrothiophen-2-yl)methoxy)-3-(3,4,5-trimethoxystyryl)phenol]
percent BAPC hydrolysis/cleavage (non-enzymatic) in phosphate buffer (Non-enzymatic stability): 0^b %

Compound: COc1ccc(/C=C\c2cc(OC)c(OC)c(OC)c2)c(OC(C)c2ccc([N+](=O)[O-])s2)c1O (centres unmarked) [compound 38, (Z)-6-Methoxy-2-(1-(5-nitrothiophen-2-yl)ethoxy)-3-(3,4,5-trimethoxystyryl)phenol]
percent BAPC hydrolysis/cleavage (non-enzymatic) in phosphate buffer (Non-enzymatic stability): 0.5^c %

Compound: COc1ccc(/C=C\c2cc(OC)c(OC)c(OC)c2)cc1O [compound 42, combretastatin A-4]
inhibition of colchicine binding % inhibition ± SD (tubulin; compound at 1 μM): 84±2%
inhibition of colchicine binding % inhibition ± SD (tubulin; compound at 5 μM): 97±0.7%

Compound: (Z)-3-Methoxy-2-(2-(5-nitrothiophen-2-yl)propoxy)-6-(3,4,5-trimethoxystyryl)-phenyl-4-methylbenzenesulfonate [compound 23]
percent BAPC hydrolysis/cleavage (non-enzymatic) in phosphate buffer (Non-enzymatic stability): 0.84%
percent BAPC cleavage by POR [2]: 13.5%
